In ChEMBL document CHEMBL1123711, “Substituted 1,2,3,4-tetrahydroaminonaphthols: antihypertensive agents, calcium channel blockers, and adrenergic receptor blockers with catecholamine-depleting effects” (J Med Chem, 1987):
Active and inactive are the calls of the source. The rule behind the calls is not given here.

What was measured:
Rattus norvegicus [1] = experiment: Antihypertensive activity as percent maximum (0-6 hr) decrease in blood pressure at 135 umol/kg, perorally (~40-50 mg/kg) in 5 spontaneously hypertensive rats (SHR); format: functional
Rattus norvegicus [2] = experiment: Antihypertensive activity as percent maximum (over 24 hr) decrease in blood pressure at 135 umol/kg, perorally (~40-50 mg/kg) in 5 spontaneously hypertensive rats (SHR); format: functional
Oryctolagus cuniculus = species on record: Oryctolagus cuniculus; experiment: Calcium channel blocking activity in vitro in rabbit thoracic aorta preparation (n=4) by using linear regression analysis; format: functional
Summary of the method: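 Rabbit thoracic aorta strips held under a 4-g preload in PSS at 37 °C, pH 7.35, gassed with 95% O2/5% CO2, equilibrated ≥1 h. Contraction by high-K+ (100 mM) PSS with Na+ reduced equimolarly. At plateau, cumulative test concentrations were added and relaxation was normalized to initial tension. IC50 by regression on the linear part of the concentration–response curve.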

Rattus norvegicus [3] = experiment: Antihypertensive activity as percent average (over 24 hr) decrease in blood pressure at 135 umol/kg po (~40-50 mg/kg) in 5 spontaneously hypertensive rats (SHR); format: functional
Rattus norvegicus [4] = experiment: Antihypertensive activity as percent maximum (0-6 hr) decrease in blood pressure at 45 umol/kg poin 5 spontaneously hypertensive rats (SHR); format: functional
Rattus norvegicus [5] = experiment: Antihypertensive activity as percent maximum (over 24 h) decrease in blood pressure at 135 umol/kg, perorally (~40-50 mg/kg) in 5 spontaneously hypertensive rats (SHR); format: functional
Rattus norvegicus [6] = experiment: Antihypertensive activity as percent average (over 24 hr) decrease in blood pressure at 135 umol/kg po (~40-50 mg/kg) in 5 spontaneously hypertensive rats (SHR); NA denotes not active; format: functional, organism-based
Rattus norvegicus [7] = experiment: Antihypertensive activity as percent maximum (0-6 hr) decrease in blood pressure at 135 umol/kg po (~40-50 mg/kg) in 5 spontaneously hypertensive rats (SHR); NA denotes not active; format: functional, organism-based
Rattus norvegicus [8] = experiment: Antihypertensive activity as percent maximum (0-6 hr) decrease in blood pressure at 135 umol/kg, perorally (~40-50 mg/kg) in 5 spontaneously hypertensive rats (SHR); NA denotes no activity; format: functional, organism-based
Rattus norvegicus [9] = experiment: Antihypertensive activity as percent maximum (over 24 hr) decrease in blood pressure at 135 umol/kg, perorally (~40-50 mg/kg) in 5 spontaneously hypertensive rats (SHR); NA denotes no activity; format: functional, organism-based
[10] = molecular target: Adrenergic receptor alpha; experiment: Compound was evaluated for the alpha-Adrenoceptor pA2 blocking activity in vitro in rabbit thoracic aorta; format: functional, tissue-based, Oryctolagus cuniculus
Rattus norvegicus [11] = experiment: Antihypertensive activity as percent maximum (0-6 hr) decrease in blood pressure at 135 umol/kg po (~40-50 mg/kg) in 5 spontaneously hypertensive rats (SHR); format: functional
Rattus norvegicus [12] = experiment: Antihypertensive activity as percent maximum (0-6 hr) decrease in blood pressure at 45 umol/kg po (~22 mg/kg) in 4 spontaneously hypertensive rats (SHR); format: functional
Rattus norvegicus [13] = experiment: Percent Catecholamine-depletion in brain by administering a dose of 2 x 45 umol/kg, perorally to 4 spontaneously hypertensive rats (SHR).; format: functional
Summary of the method: (§1)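 SHR given two oral doses of 45 µmol/kg, 17 h apart. Rats decapitated 4 h after the second dose; hearts and brains quickly removed and frozen. Tissue extracts in glutathione centrifuged at 0 °C, and the protein-free supernatant diluted and assayed in duplicate for catecholamines by radioenzymatic kit.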

Rattus norvegicus [14] = experiment: Percent Catecholamine-depletion in heart by administering a dose of 2 x 45 umol/kg, perorally to 4 spontaneously hypertensive rats (SHR).; format: functional; summary of the method: as §1
Rattus norvegicus [15] = experiment: Antihypertensive activity as percent average (0-24 hr) decrease in blood pressure at 45 umol/kg po (~22 mg/kg) in 4 spontaneously hypertensive rats (SHR); format: functional
Canis familiaris = species on record: Canis familiaris; experiment: Compound was evaluated for the slow action potential blockade in canine Purkinje fibers in vitro (n = 4)
Rattus norvegicus [16] = experiment: Antihypertensive activity as percent maximum (over 24 hr decrease in blood pressure at 135 umol/kg, perorally (~40-50 mg/kg) in 5 spontaneously hypertensive rats (SHR); format: functional

Work on `COc1cc2c(cc1OC)C[C@H](O)[C@@H](NCCC(c1ccccc1)c1ccccc1OC)C2.Cl` (some centres undefined) yielded a Decrease (Rattus norvegicus [1]) of 21%, a Decrease (Rattus norvegicus [2]) of 28% and an IC50 (Oryctolagus cuniculus) of 600 nM.
For `COc1cc2c(cc1OC)C[C@H](O)[C@@H](NCCC1c3ccccc3-c3ccccc31)C2.Cl`, the Decrease (Rattus norvegicus [1]) was 32%, the Decrease (Rattus norvegicus [2]) was 34% and the IC50 (Oryctolagus cuniculus) was 1400 nM.
`COc1cc2c(cc1OC)C[C@H](O)[C@@H](NC(=O)CC(c1ccccc1)c1ccccc1)C2` showed a Decrease (Rattus norvegicus [1]) of 6%, a Decrease (Rattus norvegicus [2]) of 16% and an IC50 (Oryctolagus cuniculus) of 9400 nM.
`Cl.Oc1cc2c(cc1O)C[C@H](O)[C@@H](NCCC(c1ccccc1)c1ccccc1)C2` was tested, and the Decrease (Rattus norvegicus [3]) was 30%, the Decrease (Rattus norvegicus [4]) was 29% and the IC50 (Oryctolagus cuniculus) was 19600 nM.
With `COc1cc2c(cc1OC)C[C@H](O)[C@@H](NCCC(c1ccccc1)C(C)C)C2.Cl` (some centres undefined) the Decrease (Rattus norvegicus [5]) was 10%, the Decrease (Rattus norvegicus [1]) was 8% and the IC50 (Oryctolagus cuniculus) was 2500 nM.
With `COc1cc2c(cc1OC)C[C@H](OC)[C@@H](NCCC(c1ccccc1)c1ccccc1)C2` the Decrease (Rattus norvegicus [6]) was “inactive”, the Decrease (Rattus norvegicus [7]) was “inactive” and the IC50 (Oryctolagus cuniculus) was 1800 nM.
`Cl.O[C@H]1Cc2cc3c(cc2C[C@@H]1NCCC(c1ccccc1)c1ccccc1)OCO3` was tested, and the Decrease (Rattus norvegicus [1]) was 25%, the Decrease (Rattus norvegicus [2]) was 25% and the IC50 (Oryctolagus cuniculus) was 300 nM.
Compound `COc1ccc(OC)c2c1C[C@H](NCCCc1nc3ccccc3s1)[C@@H](O)C2.Cl` has a Decrease (Rattus norvegicus [1]) of 16%, a Decrease (Rattus norvegicus [2]) of 16% and an IC50 (Oryctolagus cuniculus) of 13500 nM.
For `COc1ccc(OC)c2c1C[C@H](NCC(c1ccccc1)c1ccccc1)[C@@H](O)C2.Cl`, the Decrease (Rattus norvegicus [1]) was 10%, the Decrease (Rattus norvegicus [2]) was 16% and the IC50 (Oryctolagus cuniculus) was 13300 nM.
In the case of `COc1ccc(OC)c2c1C[C@H](NCCc1ccccc1)[C@@H](O)C2`, the Decrease (Rattus norvegicus [8]) is reported as “inactive”, the Decrease (Rattus norvegicus [9]) is reported as “inactive” and the IC50 (Oryctolagus cuniculus) is reported as 21000 nM.
In the case of `COc1ccc(OC)c2c1C[C@H](NCCCCC(c1ccccc1)c1ccccc1)[C@@H](O)C2.Cl`, the Decrease (Rattus norvegicus [5]) is reported as 10%, the Decrease (Rattus norvegicus [1]) is reported as 10% and the IC50 (Oryctolagus cuniculus) is reported as 2000 nM.
For `Cl.O[C@H]1Cc2ccccc2C[C@@H]1NCCC(c1ccccc1)c1ccccc1`, the Decrease (Rattus norvegicus [1]) was 11%, the Decrease (Rattus norvegicus [2]) was 8% and the IC50 (Oryctolagus cuniculus) was 400 nM.
`COc1cc2c(cc1OC)C[C@H](OC(C)=O)[C@@H](NCCC(c1ccccc1)c1ccccc1)C2.Cl` was tested, and the Decrease (Rattus norvegicus [1]) was 34%, the Decrease (Rattus norvegicus [2]) was 34% and the IC50 (Oryctolagus cuniculus) was 2800 nM.
With `COc1cc2c(cc1OC)C[C@H](O)[C@@H](NCCC(c1ccccc1)c1ccccc1)C2.Cl` the Decrease (Rattus norvegicus [3]) was 34%, the pA2 [10] was 6 and the Decrease (Rattus norvegicus [11]) was 32%. For the same compound, the Max (Rattus norvegicus [12]) was 21%, the Depletion (Rattus norvegicus [13]) was 0% and the Depletion (Rattus norvegicus [14]) was 97%. It also gave an Average (Rattus norvegicus [15]) of 25%, an IC50 (Canis familiaris) of 270 nM and an IC50 (Oryctolagus cuniculus) of 400 nM.
`COc1ccc(OC)c2c1C[C@H](NCCCc1c[nH]c3ccccc13)[C@@H](O)C2.Cl` showed a Decrease (Rattus norvegicus [1]) of 23%, a Decrease (Rattus norvegicus [2]) of 24% and an IC50 (Oryctolagus cuniculus) of 23000 nM.
`COc1cc2c(cc1OC)C[C@H](NCCC(c1ccccc1)c1ccccc1)[C@H](O)C2.Cl` was tested, and the Decrease (Rattus norvegicus [3]) was 19%, the Decrease (Rattus norvegicus [11]) was 14% and the IC50 (Oryctolagus cuniculus) was 200 nM.
With `COc1ccc(OC)c2c1C[C@H](NCCCC(c1ccccc1)c1ccccc1)[C@@H](O)C2.Cl` the Decrease (Rattus norvegicus [1]) was 6%, the Decrease (Rattus norvegicus [2]) was 10% and the IC50 (Oryctolagus cuniculus) was 800 nM.
With `COc1ccc(OC)c2c1C[C@H](NCCCc1ccccc1)[C@@H](O)C2.Cl` the Decrease (Rattus norvegicus [16]) was 14%, the Decrease (Rattus norvegicus [1]) was 14% and the IC50 (Oryctolagus cuniculus) was 5500 nM.
Work on `COc1ccc(OC)c2c1C[C@H](NCCCCc1ccccc1)[C@@H](O)C2.Cl` yielded a Decrease (Rattus norvegicus [1]) of 26%, a Decrease (Rattus norvegicus [2]) of 23% and an IC50 (Oryctolagus cuniculus) of 3600 nM.
In the case of `COc1cc2c(cc1OC)C[C@H](N(C)CCC(c1ccccc1)c1ccccc1)[C@@H](O)C2`, the Decrease (Rattus norvegicus [1]) is reported as 11%, the Decrease (Rattus norvegicus [2]) is reported as 19% and the IC50 (Oryctolagus cuniculus) is reported as 400 nM.
Work on `COc1ccc(OC)c2c1C[C@H](NCCC(C1CCCCC1)C1CCCCC1)[C@@H](O)C2.Cl` yielded a Decrease (Rattus norvegicus [1]) of 27% and a Decrease (Rattus norvegicus [2]) of 23%.
`COc1ccc(CCN(C)CCCC(C#N)(c2ccc(OC)c(OC)c2)C(C)C)cc1OC` (centres undefined) gave a Decrease (Rattus norvegicus [3]) of 32%, a Decrease (Rattus norvegicus [11]) of 40% and a Max (Rattus norvegicus [12]) of 16%. It also gave a Depletion (Rattus norvegicus [14]) of 75%, an Average (Rattus norvegicus [15]) of 21% and an IC50 (Canis familiaris) of 110 nM. For the same compound, the IC50 (Oryctolagus cuniculus) was 300 nM.
`Cc1cc2c(cc1C)C[C@H](O)[C@@H](NCCC(c1ccccc1)c1ccccc1)C2.Cl` showed a Decrease (Rattus norvegicus [1]) of 17%, a Decrease (Rattus norvegicus [2]) of 32% and an IC50 (Oryctolagus cuniculus) of 1000 nM.
With `COc1cc2c(cc1OC)C[C@H](NCCC(c1ccccc1)c1ccccc1)CC2.Cl` the Decrease (Rattus norvegicus [3]) was 12%, the Decrease (Rattus norvegicus [11]) was 11% and the IC50 (Oryctolagus cuniculus) was 200 nM.
For `COc1ccc(OC)c2c1C[C@H](NCCC(c1ccccc1)c1ccccc1)[C@@H](O)C2.Cl`, the Decrease (Rattus norvegicus [1]) was 15%, the Decrease (Rattus norvegicus [2]) was 19% and the IC50 (Oryctolagus cuniculus) was 1500 nM.
